Source: PubChem BioAssay (Johns Hopkins Ion Channel Center)
MrgX1 PAM: human MrgX1 positive allosteric modulation, primary screen; MrgX1-HEK293, Fluo-4 calcium flux, FDSS; stronger effect = higher value; B-score at 10 µM; 310,000 compounds, 0.63% hits; AID 588675;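 active means plate-corrected calcium response at least 3 library SD above typical, normal starting fluorescence, not activating the receptor alone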;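 further: compound read alongside a low EC10 to EC30 dose of BAM8-22 agonist; peak minus trough fluorescence over baseline measured at the second addition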
Target sequence (Q96LB2 whole entry, looked up): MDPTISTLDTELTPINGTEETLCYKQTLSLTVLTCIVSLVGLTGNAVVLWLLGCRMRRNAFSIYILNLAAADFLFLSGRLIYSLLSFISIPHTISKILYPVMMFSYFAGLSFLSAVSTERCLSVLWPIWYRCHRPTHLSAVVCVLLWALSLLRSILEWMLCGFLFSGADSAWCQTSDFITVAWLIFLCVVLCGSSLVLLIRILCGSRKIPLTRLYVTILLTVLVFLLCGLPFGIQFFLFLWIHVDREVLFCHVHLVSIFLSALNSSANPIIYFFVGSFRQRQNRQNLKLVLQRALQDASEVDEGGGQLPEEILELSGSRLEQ
RGS4 pot: RGS4 potentiation or activation; B-score at 10 µM; HEK293 M3R/inducible RGS4, carbachol calcium flux Fluo4; stronger effect = lower value; 310,000 compounds, 0.92% hits;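 active means B-score of the integrated calcium signal more than 4 SD below the library mean, with starting fluorescence not abnormally high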;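 further: negative B-score means reduced calcium response which marks RGS4 activation or potentiation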
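Material: M3R-expressing HEK293 line, RGS4 induced by doxycycline | Schedule: Overnight RGS4 induction, 30 min dye load 37 °C, 20 min compound RT | Measured by: Fluo4 fluorescence kinetic imaging of calcium | Read-out: Integrated calcium ratio converted to B score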
RGS4 inh: inhibitors of human RGS4. P49798. AID 463165. HEK293 M3R/RGS4 inducible, Fluo-4 calcium flux; stronger effect = higher value; triggered by carbachol at its EC20. B-score at 10 µM. 310,000 compounds, 0.45% hits;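 active means B-score, a plate-corrected calcium signal, over three deviations above library mean, with baseline fluorescence within five deviations of library mean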;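 further: RGS4 expression induced by doxycycline in cells with stable M3 receptor; B-score is computed from the integrated fluorescence ratio over baseline after carbachol; higher B-score means a larger calcium signal and so more RGS4 inhibition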
Target sequence (P49798 whole entry, looked up): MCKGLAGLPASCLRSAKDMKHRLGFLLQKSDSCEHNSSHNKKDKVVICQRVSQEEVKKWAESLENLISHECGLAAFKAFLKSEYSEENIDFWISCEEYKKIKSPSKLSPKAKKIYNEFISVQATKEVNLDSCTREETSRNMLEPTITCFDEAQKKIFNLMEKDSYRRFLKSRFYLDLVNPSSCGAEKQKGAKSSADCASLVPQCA
MrgX1 antagonist: antagonists of human MrgX1 receptor | Q96LB2 | MRGX1-HEK293 calcium flux, Fluo-4, BAM8-22 antagonism; stronger effect = lower value | B-score at 10 µM | 310,000 compounds, 1.3% hits | AID 588676;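 active means calcium-response B-score plate-corrected more than 3 library SD below zero, starting fluorescence within 5 deviations, no agonist response on first addition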;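 further: peak minus trough fluorescence over baseline after final BAM8-22 challenge near maximal dose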
MrgX1 agonist: agonists of human MrgX1 receptor; MrgX1-HEK293 cells, Fluo-4 calcium fluorescence, agonist mode; stronger effect = higher value; B-score at 10 µM; AID 588627; 310,000 compounds, 0.44% hits; Q96LB2;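 active means calcium response B-score plate-corrected fluorescence ratio at least 3 library SD, with starting fluorescence B-score inside 5 SD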
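times = overnight plating, then 30 min 37 °C plus 30 min room-temperature dye loading | assay system = stable human MrgX1 HEK293 cell line | input = fifteen thousand cells per well | signal = kinetic calcium dye fluorescence, Fluo-4 NW | dosing = compound delivered in addition one of three | read-out = B-scored fluorescence response ratio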
MrgX1 antag conf: reconfirmed antagonist of human MrgX1 receptor signaling; shares compounds with MrgX1 antagonist; MrgX1-HEK293, BAM8-22 calcium flux, Fluo-4; stronger effect = lower value; remaining BAM8-22 calcium response % of control (stronger effect = lower value), % at 10 µM; 2,300 compounds, 19% hits;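 active means remaining agonist calcium response no higher than 100% minus 3 SD of agonist-only control wells, with starting fluorescence near control levels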;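 further: agonist BAM8-22 given at a near maximal EC90 to ECmax level; peak minus minimum fluorescence divided by baseline after agonist addition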
HEK293 Ca flux: counter-screen for MrgX1 antagonists: effect in parental HEK293 cells; shares compounds with MrgX1 antagonist; Fluo-4 calcium fluorescence, FDSS; fluorescence ratio F(max-min)/F0 at 10 µM; 4,000 compounds, 2% hits; AID 624111;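 active means duplicate-averaged calcium fluorescence ratio at least three times the standard deviation of buffer wells, a nonspecific response in parental cells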
HEK293 Ca counter: MrgX1 allosteric activator counter-screen hit in parental HEK293 cells | 4,000 compounds, 0.4% hits | fluorescence ratio F(max-min)/F0 at 10 µM | shares compounds with MrgX1 antagonist | parental HEK293 calcium flux, Fluo-4 fluorescence ratio; stronger effect = higher value;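 active means calcium fluorescence ratio, averaged over duplicates, at least 3 SD of the buffer-well ratio, meaning a nonspecific response in receptor-free cells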;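 further: untransfected parental HEK293 lacking MrgX1 used as counterscreen for MrgX1 allosteric activators; fluorescence change taken during the second addition on a kinetic imager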
HEK293 Ca cntr2: counter-screen for MrgX1 activators: effect in parental HEK293 cells. shares compounds with MrgX1 antagonist. Fluo-4 calcium fluorescence (FDSS); stronger effect = higher value. fluorescence ratio F(max-min)/F0 at 10 µM. 4,000 compounds, 8.7% hits. AID 624115;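 active means calcium fluorescence ratio at least three times the spread of buffer wells, meaning a non-specific response in parental cells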
The depositor's hits bear a star; i = inactive; . = no result given. Hits are enriched below; roughly 3.5% of the tested compounds scored in any of these assays.

SMILES	MrgX1 PAM	RGS4 pot	RGS4 inh	MrgX1 antagonist	MrgX1 agonist	MrgX1 antag conf	HEK293 Ca flux	HEK293 Ca counter	HEK293 Ca cntr2
c1ccc(-c2nc3ccccn3c2NCc2ccc3c(c2)OCO3)cc1	i	i	i	i	i	.	.	.	.
CCCCCCc1cc2cc(-c3nnc(-c4ccccc4OC)o3)c(=O)oc2cc1O	i	i	i	i	i	.	.	.	.
CN1CCN(CCC=C2c3ccccc3Sc3ccc(S(=O)(=O)N(C)C)cc32)CC1	i	.	.	i	i	.	.	.	.
COc1ccccc1NC(=O)C1=C(C)Nc2nc(-c3ccc(N(C)C)cc3)nn2C1c1ccncc1 (stereo not given)	i	.	.	i	i	.	.	.	.
CCOc1ccc(S(=O)(=O)Nc2ccc(S(=O)(=O)N3CCCCC3)cc2)cc1	i	i	i	-5.3*	i	i	i	i	i
CCNc1ccc2noc3c2c1C(=O)c1ccccc1-3	i	i	i	-4.8*	i	i	0.58*	i	i
O=C(CN1C(=O)c2ccc([N+](=O)[O-])cc2C1=O)NCCC1=CCCCC1	i	i	i	i	i	.	.	.	.
CCOC(=O)CCC(=O)O[C@H]1[C@H](O[C@@H]2[C@@H](C)[C@H](O[C@H]3C[C@@](C)(OC)[C@@H](O)[C@H](C)O3)[C@@H](C)C(=O)O[C@H](CC)[C@@](C)(O)[C@H](O)[C@@H](C)C(=O)[C@H](C)C[C@@]2(C)O)O[C@H](C)C[C@@H]1N(C)C	i	i	i	-11*	i	i	i	i	i
COc1ccc(OC)c2sc(NC(=O)CCSc3ccccc3)nc12	i	i	i	-8.8*	i	i	i	i	i
COc1ccc(/C=C2/C(=O)N(c3ccccc3)N=C2C)cc1	i	i	i	i	i	.	.	.	.
Cc1cnc(NC(=O)C2CC=CCC2)s1 (stereo not given)	i	i	i	i	i	.	.	.	.
NS(=O)(=O)OCC(Cc1ccccc1)N1C(=O)c2ccccc2C1=O (stereo not given)	i	i	i	i	i	.	.	.	.
CCCc1cc(=O)n2[nH]c(NCc3cccs3)nc2n1	i	i	i	-11*	i	i	i	i	i
COc1ccccc1NC(=S)N(Cc1ccccc1)Cc1cccnc1	i	i	i	i	i	.	.	.	.
COc1ccc2oc(C(=O)OCC(=O)Nc3ccc(N4CCOCC4)cc3)c(C)c2c1	i	i	i	-8.5*	i	i	i	i	i
CN(C(=O)COC(=O)c1cccnc1Nc1cccc(C(F)(F)F)c1)C1CCS(=O)(=O)C1 (stereo not given)	i	i	i	-5.7*	i	i	i	i	i
COc1c2c(nc3ccccc13)OC(C(C)(O)COC(C)=O)C2 (stereo not given)	i	i	i	-6.5*	i	i	i	i	i
CC1CCN(C2CCN(S(=O)(=O)c3ccc(C(F)(F)F)cc3)CC2)CC1	i	i	i	i	i	.	.	.	.
COCCNC(=O)C1CC2Cn3c(nc4cc5ccccc5cc43)C2N1C (stereo not given)	i	i	i	-5.3*	i	i	i	i	i
Cc1cc(C)nc(NS(=O)(=O)c2ccc(NC(=O)c3snnc3C)cc2)n1	i	i	i	i	i	.	.	.	.
CCn1c(-c2csc(-c3ccc(Cl)cc3)n2)n[nH]c1=S	i	i	i	-6*	i	i	i	i	i
CCOC(=O)c1cnn(-c2ccc(C)cc2)c1N	i	i	i	-4.7*	i	i	i	i	i
CCC(C(=O)Nc1c2c(nn1C(C)(C)C)CS(=O)(=O)C2)c1ccccc1 (stereo not given)	i	i	i	-8.1*	i	i	i	i	i
Cc1ccc(NC(=O)Cn2nnc(-c3ccccc3NC(=O)c3cccs3)n2)cc1	i	i	i	i	i	.	.	.	.
O=C1CC(N2CCSCC2)C(=O)N1c1cccc(Br)c1 (stereo not given)	i	i	i	-9.1*	i	i	i	i	i
SMILES	MrgX1 PAM	RGS4 pot	RGS4 inh	MrgX1 antagonist	MrgX1 agonist	MrgX1 antag conf	HEK293 Ca flux	HEK293 Ca counter	HEK293 Ca cntr2
CC(=O)N1CCc2c(sc3c2c(=O)n(Cc2ccccc2)c(=O)n3CC(=O)NCC2CCCO2)C1 (stereo not given)	i	i	i	i	i	.	.	.	.
CC1CCCCC1NC(=O)c1cccc(S(=O)(=O)N2CCN(Cc3ccccc3)CC2)c1 (stereo not given)	i	i	i	-6.1*	i	i	i	i	i
O=C(NC1CCN(Cc2ccc(Cl)cc2Cl)CC1)c1ccccc1	i	i	i	i	i	.	.	.	.
COc1ccc(C)cc1N(CC(=O)Nc1ccc(S(=O)(=O)N2CCOCC2)cc1)S(C)(=O)=O	i	i	i	-5.2*	i	i	i	i	i
Cc1cc(C)n2ncc(C(=O)Nc3cccc(O)c3)c2n1	i	i	i	-5.9*	i	i	i	i	i
Clc1ccc(-c2cc(CN3CCOCC3)no2)cc1	i	i	i	i	i	.	.	.	.
CCc1c(C)nc(SCC(=O)c2ccc(C)c(C)c2)[nH]c1=O	i	i	i	-7*	i	i	i	i	i
COc1ccc(CCNC(=O)CSc2ccccc2)cc1OC	i	i	i	i	i	.	.	.	.
COc1ccc(Nc2nc(N)nc(CSc3nccc(C)n3)n2)cc1	i	i	i	-9.5*	i	i	i	i	i
CCOC(=O)c1oc2ccc(CNCCO)c(Cl)c2c1C	i	i	i	i	i	.	.	.	.
CC(=O)N1CCN(c2ccc(NC(=O)COc3ccc(Cl)cc3Cl)cc2)CC1	i	i	i	-7*	i	85%*	i	i	i
Cc1ccc(-n2nnc(-c3ccnc4ccccc34)n2)cc1	i	i	i	i	i	.	.	.	.
Cc1nnc(-c2ccc(N3CCCCCC3)c([N+](=O)[O-])c2)o1	i	i	i	i	i	.	.	.	.
Cc1ccc(CNc2cnccn2)cc1	i	i	i	-6.1*	i	i	i	i	i
O=c1cc(CSc2ccc(Cl)cc2)nc(N2CCCCC2)[nH]1	i	i	i	-7.1*	i	i	i	i	i
